The values that follow come from ChEMBL document CHEMBL2177000, “Pharmacokinetic optimization of class-selective histone deacetylase inhibitors and identification of associated candidate predictive biomarkers of hepatocellular carcinoma tumor response” (J Med Chem, 2012).

The source made the active and inactive calls. No cut-off for these calls is given here.

Data set [1] is described as follows: Clearance in mouse liver microsomes at 1 uM incubated for 10 mins by LC-MS/MS method. Format: ADME, Microsome. Summed up: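 Liver microsomes (human or mouse, 0.5 mg/mL) in 100 mM potassium phosphate pH 7.4 with 1 μM compound, prewarmed 10 min at 37 °C, started with NADPH (10 mM); stopped at 0, 3, 6, 9, 15, 30 min with ice-cold methanol containing tolbutamide internal standard; LC-MS/MS. Hepatic clearance (mL/min/kg) calculated from intrinsic clearance.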
A general note: Microsomes from liver hold many membrane-bound enzymes, among them those of drug oxidation.

The target of data set [2] is Voltage-gated inwardly rectifying potassium channel KCNH2 (Homo sapiens, UniProt Q12809). In words: Inhibition of human ERG expressed in CHO cells by patch clamp method. Format: cell-based. (In patch-clamp work, channel activity is measured electrically.)
Voltage-gated inwardly rectifying potassium channel KCNH2, sequence (Q12809 whole entry): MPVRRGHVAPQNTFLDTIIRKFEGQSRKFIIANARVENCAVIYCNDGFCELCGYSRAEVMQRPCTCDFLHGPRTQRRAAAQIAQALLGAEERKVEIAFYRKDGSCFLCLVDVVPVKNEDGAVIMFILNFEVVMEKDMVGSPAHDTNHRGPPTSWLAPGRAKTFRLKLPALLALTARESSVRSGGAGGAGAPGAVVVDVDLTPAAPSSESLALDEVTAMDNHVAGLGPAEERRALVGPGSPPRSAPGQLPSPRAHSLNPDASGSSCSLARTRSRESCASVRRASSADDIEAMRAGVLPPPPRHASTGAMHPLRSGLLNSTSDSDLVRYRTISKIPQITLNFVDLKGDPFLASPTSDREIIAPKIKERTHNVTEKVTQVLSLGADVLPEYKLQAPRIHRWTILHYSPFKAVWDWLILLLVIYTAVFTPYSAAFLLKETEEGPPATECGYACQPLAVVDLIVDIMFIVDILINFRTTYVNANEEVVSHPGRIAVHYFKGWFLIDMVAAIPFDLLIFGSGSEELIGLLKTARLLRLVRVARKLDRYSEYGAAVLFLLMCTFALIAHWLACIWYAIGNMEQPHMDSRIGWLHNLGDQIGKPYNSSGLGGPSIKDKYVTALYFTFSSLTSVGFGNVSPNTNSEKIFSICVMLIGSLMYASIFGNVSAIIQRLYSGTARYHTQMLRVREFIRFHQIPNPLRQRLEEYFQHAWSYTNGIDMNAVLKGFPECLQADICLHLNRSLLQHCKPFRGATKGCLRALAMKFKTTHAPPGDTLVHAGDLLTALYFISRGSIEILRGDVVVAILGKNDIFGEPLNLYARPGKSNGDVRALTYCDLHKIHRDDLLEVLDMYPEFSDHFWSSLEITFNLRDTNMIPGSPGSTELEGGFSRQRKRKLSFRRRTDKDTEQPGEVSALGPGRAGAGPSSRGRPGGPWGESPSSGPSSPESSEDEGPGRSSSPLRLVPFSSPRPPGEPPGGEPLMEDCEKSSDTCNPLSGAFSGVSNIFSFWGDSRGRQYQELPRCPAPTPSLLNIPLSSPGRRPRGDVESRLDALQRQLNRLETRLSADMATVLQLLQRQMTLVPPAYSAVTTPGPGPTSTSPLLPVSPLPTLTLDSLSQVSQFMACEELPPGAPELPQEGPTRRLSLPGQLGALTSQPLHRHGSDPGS
In data set [3] the test system is SMMC-7721. Nature of the data set: Induction of apoptosis in human SMMC-7721 cells assessed as necrotic cell level at 5 uM incubated for 48 hrs by FITC/Annexin V staining based flow cytometry (reference value: 2.31%).
The subject of another data set is HGC-27. Format: functional, Homo sapiens.
The test system of data set [4] is Mus musculus. Nature of the data set: Cmax in BALB/C mouse at 10 mg/kg, po or 2 mg/kg, iv by LC-MS/MS method. It is filed as ADME, organism-based. To be noted: in vivo. Put shortly: (§1)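 Female-unspecified BALB/C nude mice (15−20 g, N = 16 per arm); iv bolus 2 mg/kg in 5% DMSO/40% PEG400/55% saline and/or oral gavage 10 mg/kg as 0.445% microcrystalline cellulose microsuspension. Blood sampled at nine (iv) or eight (po) time points into sodium heparin tubes; plasma by LC-MS/MS; noncompartmental analysis.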

The subject of data set [5] is BEL-7404. Nature of the data set: Antitumor activity against human BEL-7404 cells xenografted in BALB/C mouse assessed as tumor growth inhibition at 50 mg/kg, po qd for 4 weeks. Particulars: BEL-7404, po, 672 h, read-out: TGI. For orientation: A xenograft is tissue or cells of one species grown in another, often human tumour cells in immunodeficient mice.
A short description of data set [6]: Antitumor activity against treatment responding human hepatocellular carcinoma patient tumor xenografted in BALB/C mouse assessed as tumor growth inhibition at 100 mg/kg, po administered every other day for 4 weeks. Format: functional. Particulars: 672 h, read-out: TGI. Summed up: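 Tumor fragments (3×3×3 mm3) from HCC patients implanted subcutaneously in right flank of female BALB/c nu/nu mice (6−7 weeks). At about 200 (150−250) mm3, randomized (n = 10 per arm); Q2D PO 100 mpk in 15% Kleptose pH 4.5 tartaric buffer, about four weeks; caliper tumor volume three times weekly.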

Data set [7] relates to SMMC-7721. In words: Induction of apoptosis in human SMMC-7721 cells assessed as early apoptotic cell level at 5 uM incubated for 48 hrs by FITC/Annexin V staining based flow cytometry (reference value: 2.61%).
The next data set relates to BGC-823. Format: functional, Homo sapiens.
For the next data set, the system named is SK-HEP1. Format: functional, Homo sapiens.
Data set [8] relates to BEL-7404. In words: Antitumor activity against human BEL-7404 cells xenografted in BALB/C mouse assessed as tumor growth inhibition at 100 mg/kg, po administered every other day for 4 weeks. To be noted: BEL-7404, po, 672 h, read-out: TGI.
The subject of data set [9] is Mus musculus. Nature of the data set: Half life in BALB/C mouse at 10 mg/kg, po or 2 mg/kg, iv by LC-MS/MS method. Format: ADME, organism-based. Particulars: in vivo. Summed up:
as §1

Data set [10] deals with Mus musculus. In words: Up-regulation of CCND2 gene expression in human hepatocellular carcinoma patient tumor xenografted in BALB/C mouse at 100 mg/kg, po administered every other day for 4 weeks by […]. Format: functional, organism-based. On the set-up: dose 100 mg/kg. Put shortly:
(§2)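 Patient HCC tumor fragments (3 × 3 × 3 mm3) implanted subcutaneously in female BALB/c nu/nu mice; at ~200 (150−250) mm3 dosed orally Q2D 100 mpk in 15% Kleptose pH 4.5 tartaric buffer for about four weeks. Tumor RNA (TRIzol, DNase I) run on 22-gene qRT-PCR array, normalized to GAPDH/β-glucuronidase by ΔCt, fold change versus day 0.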

In data set [11] the test system is SGC-7901. Nature of the data set: Inhibition of Class 1 histone deacetylase in human SGC7901 cells assessed as histone H3 acetylation at 0.6 to 5 uM incubated for 24 hrs by Western blot method. It is filed as cell-based. Summed up: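 SGC-7901 cells (1 × 10^6) seeded overnight, treated 24 h at indicated concentrations; lysed on ice with protease inhibitor, 15 000 g supernatant; 30 μg protein by SDS-PAGE, nitrocellulose, antibody probing for acetylated histone H3 and p21, ECL detection.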

Data set [12] concerns Mus musculus. Nature of the data set: Up-regulation of TIMP3 gene expression in human hepatocellular carcinoma patient tumor xenografted in BALB/C mouse at 100 mg/kg, po administered every other day for 4 weeks by […]. Format: functional, organism-based. On the set-up: dose 100 mg/kg. Summed up:
as §2

For data set [13], the system named is Mus musculus. Nature of the data set: Up-regulation of RASSF1 gene expression in human hepatocellular carcinoma patient tumor xenografted in BALB/C mouse at 100 mg/kg, po administered every other day for 4 weeks by […]. Format: functional, organism-based. The arrangement: dose 100 mg/kg. Put shortly:
as §2

The subject of data set [14] is Mus musculus. In words: Up-regulation of CDH1 gene expression in human hepatocellular carcinoma patient tumor xenografted in BALB/C mouse at 100 mg/kg, po administered every other day for 4 weeks by […]. It is filed as functional, organism-based. On the set-up: dose 100 mg/kg. Put shortly:
as §2

The subject of data set [15] is Mus musculus. Nature of the data set: Up-regulation of CACNA1G gene expression in human hepatocellular carcinoma patient tumor xenografted in BALB/C mouse at 100 mg/kg, po administered every other day for 4 weeks by […]. It is filed as functional, organism-based. The arrangement: dose 100 mg/kg. Summed up:
as §2

Data set [16] relates to Mus musculus. Nature of the data set: Down-regulation of CFLAR gene expression in human hepatocellular carcinoma patient tumor xenografted in BALB/C mouse at 100 mg/kg, po administered every other day for 4 weeks by […]. It is filed as functional, organism-based. The arrangement: dose 100 mg/kg. Summed up:
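Patient-derived HCC xenografts dosed 100 mpk Q2D PO; tumor total RNA (TRIzol, DNase I treated, column-purified) run on a customized 22-gene qRT-PCR array; ΔCt against mean of GAPDH and β-glucuronidase, fold-change relative to day 0 (pre-treatment).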

Data set [17] concerns Mus musculus. Nature of the data set: Up-regulation of CDKN1C gene expression in human hepatocellular carcinoma patient tumor xenografted in BALB/C mouse at 100 mg/kg, po administered every other day for 4 weeks by […]. The arrangement: dose 100 mg/kg. Format: functional, organism-based. Put shortly: as §2
In data set [18] the test system is Mus musculus. Nature of the data set: Reactivation of SPINT2 gene expression in treatment responding human hepatocellular carcinoma patient tumor xenografted in BALB/C mouse at 100 mg/kg, po administered every other day for 4 weeks. It is filed as functional, organism-based. The arrangement: dose 100 mg/kg. Put shortly:
as §2

Data set [19] relates to Mus musculus. In words: Up-regulation of THBS1 gene expression in human hepatocellular carcinoma patient tumor xenografted in BALB/C mouse at 100 mg/kg, po administered every other day for 4 weeks by […]. Format: functional, organism-based. On the set-up: dose 100 mg/kg. Put shortly:
as §2

For data set [20], the system named is Mus musculus. In words: Inhibition of Class 1 histone deacetylase in human Bel7404 cells xenografted BALB/C mouse assessed as induction of histone H3 acetylation at 50 mg/kg, po qd for 4 weeks by Western blot method. To be noted: Bel-7404.
Data set [21] relates to SGC-7901. In words: Induction of cell cycle arrest in human SGC7901 cells assessed as accumulation at G1/G2 phase incubated for 24 hrs by flow cytometry. It is filed as functional, cell-based. Put shortly:
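SGC-7901 cells (1 × 10^5, about 50% confluent) treated 24 h with a concentration series; fixed in chilled 70% ethanol 1 h at 4 °C, stained 1 h at room temperature with propidium iodide (50 μg/mL) plus RNase A and 0.05% Triton X-100; analysed by flow cytometry.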

For `CN1C[C@H](C(=O)Nc2ccc(Cl)cc2)[C@@H](c2ccc(/C=C/C(=O)Nc3ccccc3N)cc2F)C1` (racemic), the CLhep predicted at 1 µM in data set [1] is 36 mL/min/kg. Moreover, in data set [2], inhibition was half-maximal at 7 µM (IC50).

Turning to `CN1C[C@H](C(=O)Nc2ccc(Cl)cc2)[C@@H](c2ccc(/C=C/C(=O)Nc3ccccc3N)cc2)C1` [listing 1 of 2 here], the values for the Activity in the data set on SMMC-7721 [3] and in the data set with SMMC-7721 [7] were 15.41% and 3.56%, respectively. The GI90 is 1 µM with HGC-27, 2.2 µM in the data set with BGC-823 and 2.5 µM in the data set with SK-HEP1. Also, the Cmax in the data set with Mus musculus [4] was 893 ng/mL. In addition, the inhibition in vivo at 50 mg/kg in the data set with BEL-7404 [5] is more than 60%. Besides, the inhibition in vivo at 100 mg/kg in [6] is 50%; in the data set on BEL-7404 [8], more than 60%. The t1/2 in the data set with Mus musculus [9] is 3.4 h.

As to `CN1C[C@H](C(=O)Nc2ccc(Cl)cc2)[C@@H](c2ccc(/C=C/C(=O)Nc3ccccc3N)cc2)C1` [listing 2 of 2 here], the result in the data set on Mus musculus [10], with Mus musculus [12], in the data set with Mus musculus [15], in the data set on Mus musculus [16], in the data set with Mus musculus [17] and with Mus musculus [18] was Active. For the same compound, the result in the data set on Mus musculus [19] was Active. Besides, the inhibition result with SGC-7901 [11] was “Dose-dependent effect”. Also, the outcome in the data set with Mus musculus [13] and in the data set with Mus musculus [14] was inactive. For the same compound, in the data set on Mus musculus [20], the inhibition result was “Active”. Besides, the Activity entry with SGC-7901 [21] was “Dose-dependent effect”.

What is called IC50 is the concentration needed to halve the response being measured. Low values mean greater potency in that assay, high ones weaker potency in that assay. Usually Cmax stands for the maximum level reached in the sampled fluid or tissue.
